NPY-Y1 antag: NPY-Y1 (human) receptor antagonism | 200,000 compounds, 1% hits | HEK293-CNG Y1 cells, membrane potential fluorescence; NPY at EC95, then isoproterenol | inhibition, % at 3.6 µM;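 active = inhibition above the campaign mean inhibition of all tested compounds plus 3 SD, cut at about 20% in these data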;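 also: 0% = DMSO wells given NPY plus isoproterenol and 100% = isoproterenol alone without NPY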
Target sequence (P25929 whole entry, looked up): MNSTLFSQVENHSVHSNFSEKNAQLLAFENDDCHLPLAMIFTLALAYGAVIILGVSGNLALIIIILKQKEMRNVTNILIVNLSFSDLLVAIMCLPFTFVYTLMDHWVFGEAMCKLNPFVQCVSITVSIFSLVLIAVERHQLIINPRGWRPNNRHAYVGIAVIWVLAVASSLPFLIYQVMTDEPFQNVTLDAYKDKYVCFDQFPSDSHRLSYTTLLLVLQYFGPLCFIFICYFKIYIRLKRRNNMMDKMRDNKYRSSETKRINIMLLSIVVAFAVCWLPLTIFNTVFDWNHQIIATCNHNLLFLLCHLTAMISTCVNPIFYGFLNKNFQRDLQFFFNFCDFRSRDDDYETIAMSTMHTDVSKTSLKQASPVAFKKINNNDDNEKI
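Material: HEK293 Y1/CNG channel cell line; also added: NPY (25 nM), isoproterenol (1 µM), Ro 20-1724 (25 µM); doses: one concentration, 3.6 µM, in 0.4% DMSO; schedule: compound incubation 1 h at room temperature, readout 45 min post-stimulation; technique: membrane potential fluorescence; measure: fluorescence ratio normalized to % inhibition between controls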
NPY2 pot ag: potentiates or activates human NPY-Y2 receptor. 220,000 compounds, 0.45% hits. activation, % at 3.6 µM. AID 1359. cells expressing NPY-Y2, potentiator/agonist read-out; in the data active = activation above about 27%;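 also: cells stimulated with NPY near EC25 plus isoproterenol at EC100; 0% = vehicle plus submaximal agonist and 100% = vehicle plus saturating agonist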
Target sequence (P49146 whole entry, looked up): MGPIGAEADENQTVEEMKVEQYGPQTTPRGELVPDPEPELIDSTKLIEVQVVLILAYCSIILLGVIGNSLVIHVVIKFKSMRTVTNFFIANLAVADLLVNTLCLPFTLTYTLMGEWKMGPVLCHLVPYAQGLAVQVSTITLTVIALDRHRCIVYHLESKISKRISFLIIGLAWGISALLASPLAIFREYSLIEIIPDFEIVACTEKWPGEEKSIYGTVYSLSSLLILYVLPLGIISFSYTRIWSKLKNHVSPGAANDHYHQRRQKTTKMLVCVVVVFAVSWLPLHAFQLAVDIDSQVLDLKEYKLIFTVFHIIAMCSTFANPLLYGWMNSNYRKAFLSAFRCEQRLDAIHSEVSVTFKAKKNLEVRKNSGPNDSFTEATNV
Measles CPE: protection of cells from measles virus; 140,000 compounds, 1.5% hits; protection (pct of control), % at 4 µM; Measles virus-infected cells, CPE protection, absorbance; AID 841; in the data active = protection mostly above about 24%, no sharp cut-off; inactive = mostly below about 26%
NPY1 pot ag: human NPY-Y1 potentiation or agonism, primary screen | activation, % at 3.6 µM | AID 1304 | NPY-Y1 expressing cells, potentiator/agonist activation | 220,000 compounds, 0.37% hits; in the data active = activation above about 33%, passing the limit was not always enough;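 also: cells stimulated with NPY at EC10 then isoproterenol at EC100; 0% = low agonist plus stimulus and 100% = saturating agonist plus stimulus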
NPY-Y2 antag: antagonists of human neuropeptide Y receptor Y2 | P49146 | NPY-Y2 expressing cells, antagonist mode | inhibition, % at 2.7 µM | 140,000 compounds, 0.99% hits | AID 793;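 also: 0% = vehicle with agonist challenge and 100% = reference antagonist with challenge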
MDM2 E3 inh: inhibitors of human Mdm2 E3 ubiquitin ligase. Q00987. cell-based MDM2 ubiquitination luciferase reporter, 2 h; 0 = plate control, 100 = twice control, blank-subtracted. signal enhancement, % at 5 µM. 210,000 compounds, 0.11% hits. AID 1230;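 active = signal enhancement of 30% or more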;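 also: luminescence tracks abundance of the self-degrading MDM2-luciferase fusion protein; higher signal means inhibition of MDM2 E3 ligase activity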
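Buffer or medium: Cells held in DMEM | Assay system: Stable mammalian line carrying autodegrading MDM2–luciferase fusion reporter | Quantity: 2000 cells/well | Times: 4 h settle plus 2 h compound, 37 °C | Doses: One concentration, 5 µM, with 0.2% DMSO | Technique: Luminescence with SteadyLite reagent, 15 min at room temperature | Benchmarks: Plate controls and plate blanks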
NPY1 antag conf: confirmation of human neuropeptide Y receptor Y1 antagonists; shares compounds with NPY-Y1 antag; AID 1254; 1,200 compounds, 21% hits; HEK293-CNG NPY-Y1, membrane potential fluorescence, cAMP; NPY challenge against isoproterenol-raised cAMP; inhibition, % at 3.6 µM; in the data active = inhibition above about 20%;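 also: 0% = vehicle with agonist plus stimulus and 100% = stimulus alone without agonist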
NPY-Y2 antag ct: human NPY-Y2 antagonism in NPY-Y1 counter-screen | AID 1255 | shares compounds with NPY-Y1 antag | inhibition, % at 3.6 µM | 1,200 compounds, 28% hits | HEK293 NPY-Y2 CNG membrane potential fluorescence; cells given NPY, then isoproterenol;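 also: 0% = DMSO with agonist challenge and 100% = reference antagonist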
Active calls of the source: *. Rows were chosen to be rich in hits. Some 2.8% of all compounds tested hit in one or more screens of this group. Rule as the data show it, unless noted: active = inhibition above about 17%; inactive = the rest.

N#Cc1nc(COc2ccc(Cl)cc2Cl)oc1N1CCOCC1 was read as NPY-Y1 antag 7.7, NPY2 pot ag 13.2, Measles CPE 11.4, NPY1 pot ag -21.5, NPY-Y2 antag 3.9 and MDM2 E3 inh -18.6.
Screening Cc1cc(C)c(CN2CCC(CO)(CCOc3ccccc3)CC2)cc1C returned NPY-Y1 antag 30.4*, NPY2 pot ag -34.8, NPY1 pot ag -36.4, MDM2 E3 inh -7.3, NPY1 antag conf 9.2 and NPY-Y2 antag ct 23.2*.
For O=[N+]([O-])c1cccc(-c2noc(COc3ccccc3)n2)c1 the results were NPY-Y1 antag 24.9*, NPY2 pot ag -1.9, NPY1 pot ag -18.5, MDM2 E3 inh -3.4, NPY1 antag conf 3.9 and NPY-Y2 antag ct 6.1.
`CC(=O)NC1(c2ccccc2)CCN(c2cc(C)nc(-c3ccccc3)n2)CC1` gave NPY-Y1 antag 46.4*, NPY2 pot ag -22.9, NPY1 pot ag -11.1, MDM2 E3 inh 15.4, NPY1 antag conf 34.4* and NPY-Y2 antag ct 46.0*.
Screening CCCCC(c1nnnn1Cc1ccco1)N1CCN(C(=O)c2ccco2)CC1 (stereo unspecified) returned NPY-Y1 antag 2.1, NPY2 pot ag -7.0, Measles CPE 39.5, NPY1 pot ag -2.8, NPY-Y2 antag 6.2 and MDM2 E3 inh 5.6.
COC(=O)c1ccccc1NC(=O)COC(=O)c1ccccc1N=Nc1ccc(N(C)C)cc1 was read as NPY-Y1 antag 0.7, NPY2 pot ag 13.6, Measles CPE 6.1, NPY1 pot ag 13.8, NPY-Y2 antag -1.8 and MDM2 E3 inh 5.4.
For CN(CCO)c1ncnc2c1sc1nc(N3CCOCC3)c3c(c12)CCC3 the results were NPY2 pot ag -13.5, NPY1 pot ag -9.0 and MDM2 E3 inh -10.2.
For c1ccc2c3c([nH]c2c1)-c1[nH]ncc1CC3 the results were NPY-Y1 antag -6.0, NPY2 pot ag -0.8, Measles CPE 25.1, NPY1 pot ag 10.2, NPY-Y2 antag -0.7 and MDM2 E3 inh -5.4.
COc1ccc(CC2(CO)CCN(S(=O)(=O)c3sccc3C)CC2)cc1 was read as NPY-Y1 antag 1.0, NPY2 pot ag 7.0, NPY1 pot ag 0.7 and MDM2 E3 inh -15.0.
`O=C(Nc1ccccc1)Nc1ccno1` gave NPY2 pot ag 9.1, NPY1 pot ag 5.8 and MDM2 E3 inh -15.7.
For Cn1ccnc1C1CCCCN1Cc1nc(-c2ccc(Cl)cc2)no1 (stereo unspecified) the results were NPY-Y1 antag 42.6*, NPY2 pot ag -25.6, NPY1 pot ag -15.0, MDM2 E3 inh -3.0, NPY1 antag conf 13.4 and NPY-Y2 antag ct 9.4.
For O=C(COC(=O)c1cc[n+]([O-])cc1)Nc1ccc(F)c([N+](=O)[O-])c1 the results were NPY-Y1 antag 8.1, NPY2 pot ag 10.4, Measles CPE 2.6, NPY1 pot ag 5.3, NPY-Y2 antag 0.8 and MDM2 E3 inh 6.5.
COc1cccc(CNn2cnnc2)c1OCc1ccc(F)cc1 was read as NPY-Y1 antag 0.9, NPY2 pot ag -1.8, Measles CPE 17.8, NPY1 pot ag 13.0, NPY-Y2 antag 0.5 and MDM2 E3 inh -19.5.
`CCOc1ccc(-c2nnc(-c3snc(-c4ccc(F)cc4)c3N=CN(C)C)o2)cc1` gave NPY-Y1 antag 0.3, NPY2 pot ag -5.7, Measles CPE 5.1, NPY1 pot ag 2.6, NPY-Y2 antag 7.9 and MDM2 E3 inh -18.4.
`Cc1ccc(C(=O)Cn2c(C(=O)/C=C/c3ccccc3)nc3ccccc32)cc1` gave NPY-Y1 antag 1.1, NPY2 pot ag -12.0, Measles CPE 3.0, NPY1 pot ag -9.1, NPY-Y2 antag 3.1 and MDM2 E3 inh 0.7.
COc1ccc(C2=CC(c3c(C)nn(-c4ccccc4)c3Cl)n3nnnc3N2)cc1OC (stereo unspecified) was read as NPY-Y1 antag -0.5, NPY2 pot ag 16.7, Measles CPE 5.3, NPY1 pot ag 25.6, NPY-Y2 antag 5.4 and MDM2 E3 inh 7.3.
Screening C/C=C/c1ccccc1OCc1ccc(C(=O)O)o1 returned NPY-Y1 antag 22.1*, NPY2 pot ag -23.9, Measles CPE 11.2, NPY1 pot ag -24.7, NPY-Y2 antag 13.7, MDM2 E3 inh -11.9, NPY1 antag conf 16.5 and NPY-Y2 antag ct 12.4.
`O=C(CN1CCCCCC1)Nc1ccc(Oc2ccccc2)cc1` gave NPY-Y1 antag 4.3, NPY2 pot ag -4.7, NPY1 pot ag 1.6 and MDM2 E3 inh -14.4.
`CCC(C)NC(=O)c1cccc(OCc2c(C)noc2C)c1` (stereo unspecified) gave NPY-Y1 antag 4.7, NPY2 pot ag 6.8, NPY1 pot ag 5.3 and MDM2 E3 inh -1.8.
For CCCOc1ccc(-c2nc(OC)c3ccccc3n2)cc1 the results were NPY-Y1 antag 20.4*, NPY2 pot ag 3.1, Measles CPE 3.3, NPY1 pot ag -37.2, NPY-Y2 antag 2.8, MDM2 E3 inh -3.6, NPY1 antag conf 11.6 and NPY-Y2 antag ct 18.1*.
`CN1CCN(c2ccc(Cl)cc2NC(=O)CCN2C(=O)c3ccccc3C2=O)CC1` gave NPY-Y1 antag 3.5, NPY2 pot ag -22.1, NPY1 pot ag -11.2 and MDM2 E3 inh 7.4.
Screening N#CC(/C(=N/S(=O)(=O)c1cccs1)c1ccccc1)c1nc2ccccc2[nH]1 (stereo unspecified) returned NPY-Y1 antag 22.6*, NPY2 pot ag -23.4, Measles CPE 36.2, NPY1 pot ag -15.5, NPY-Y2 antag 2.2, MDM2 E3 inh -17.4, NPY1 antag conf 21.0* and NPY-Y2 antag ct 25.6*.
`Clc1ccc(-c2nc3cnccn3c2Nc2ccc3c(c2)OCO3)cc1` gave NPY-Y1 antag 15.1, NPY2 pot ag 12.3, Measles CPE 20.2, NPY1 pot ag 5.1, NPY-Y2 antag 10.4 and MDM2 E3 inh -7.9.
`Cc1cccc(C)c1OC1(c2ccccc2)OC(=O)c2ccccc21` (stereo unspecified) gave NPY-Y1 antag 22.3*, NPY2 pot ag -19.6, Measles CPE 0.4, NPY1 pot ag -10.5, NPY-Y2 antag 11.2, MDM2 E3 inh -7.7, NPY1 antag conf 6.1 and NPY-Y2 antag ct 7.2.
`COc1ccc(/C=N/OC(=O)Nc2ccccc2OC)cc1` gave NPY-Y1 antag 21.9*, NPY2 pot ag -15.5, NPY1 pot ag -17.3, MDM2 E3 inh -10.1, NPY1 antag conf 5.7 and NPY-Y2 antag ct 11.9.
COC(=O)CNC(c1ccccc1)c1cc(Br)ccc1NS(=O)(=O)c1ccccc1 (stereo unspecified) was read as NPY-Y1 antag 26.7*, NPY2 pot ag -2.6, Measles CPE 22.1, NPY1 pot ag -31.0, NPY-Y2 antag 16.6, MDM2 E3 inh -1.7, NPY1 antag conf -1.3 and NPY-Y2 antag ct 3.5.

High-throughput results as filed in PubChem BioAssay.
